From the RNAGym collection of RNA variant scans (doi:10.1126/science.aae0568) come the findings set out here.

Variants at the floor of the assay were thinned out.

The chains are these.
B1: tRNA (parent)
chain: GUUCCGUUGGCGUAAUGGUAACGCGUCUCCCUCCUAAGGAGAAGACUGCGGGUUCGAGUCCCGUACGGAACG

In this data set the parent is B1. As to the kind of experiment: yeast fitness relative to wild type (ratio to wild type); higher = fitter; tRNA-Arg(CCU), competitive growth, 37 C, YPD. In a few lines:
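Genotype frequency changes were the basis for Darwinian fitness relative to wild type. The frequencies came from 100-nucleotide paired-end sequencing of gene amplicons from the start population and each end population of pooled yeast strains with tRNA-Arg(CCU) gene variants at the native locus. Competition ran in YPD at 37°C for 24 hours in six replicates, genotypes needed ≥ 100 starting reads, and estimates < 0.5 were set to 0.5.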
Take C33U A45U G68A: the yeast fitness was found to be 0.67.
For C33U C61U A69G, the yeast fitness was at most 0.5.
For C33U G51A A65U, the yeast fitness was at most 0.5.
Take C33U A42C U64C A70G: the yeast fitness was at most 0.5.
Regarding C34A A36C G67A, the yeast fitness was at most 0.5.
As for C33U C34A A43C G48A, the yeast fitness is at most 0.5.
In the case of C33U G56A G58C it was 0.589; in that of C34A C49U C61G, at most 0.5.
In the case of C34A A42U A45G, the yeast fitness is at most 0.5.
With C33G G38A, the yeast fitness worked out at 0.684.
On to C33G G52A, for which the yeast fitness amounted to 0.582.
Regarding C33G A42G G52A C62U A70U, the yeast fitness was at most 0.5.
For C33G G51A A65C, the yeast fitness came to 0.709.
For C33G A42G G52A A70U, the yeast fitness is at most 0.5.
Regarding C34A A40U G67A, the yeast fitness was at most 0.5.
In the case of C34A A57U U59A it was at most 0.5; in that of C33U A43U C55U, at most 0.5; in that of C33U U47A G63A, at most 0.5.
C33U G50A G52C A65C: the yeast fitness was 0.564.
As for C33G A45G U64A, the yeast fitness was found to be 0.586.
Turning to C33G U35C, the yeast fitness came out at 0.603.
In the case of C33G U35A, the yeast fitness was at most 0.5.
Consider C33G U47G G56A A57G A69U, for which the yeast fitness is at most 0.5.
In the case of C33U G38A C46U, the yeast fitness worked out at 0.562.
Consider C34A A45C A70C, for which the yeast fitness was 0.701.
Turning to C33G U35C U59A A69U, the yeast fitness was determined as 0.657.
For C33G C34U G38C U47A, the yeast fitness amounted to 0.517.
In the case of C33G C61G, the yeast fitness came to 0.815.
In the case of C33G A42G G52A C62A A70U it was 0.589; in that of C33G U64A, at most 0.5; in that of C33U A43G G52A, at most 0.5.
Regarding C33G G39C C55A, the yeast fitness was at most 0.5.
In the case of C33U A57G C66U it was at most 0.5; in that of C33U C62A, 0.824; in that of C33U C62G, 0.632.
In the case of C33U A36C A43G A57U it was at most 0.5; in that of C34A G39C, 0.792.
For the variant C33U C46A C55G, the yeast fitness turned out to be 0.604.
As to C33G G44A G56A C61U, the yeast fitness was at most 0.5.
As to C33G C60A, the yeast fitness was 0.715.
As for C33G C60G, the figure is at most 0.5.
As for C33G C60A C66G, the figure is at most 0.5; as for C33G G51C G68A A69C, 0.607.
In the case of C33G A70G it was 0.633; in that of C33G G41A A69C, at most 0.5; in that of C34A C66G, 0.647.
With C34A C66U, the yeast fitness stood at 0.764.
In the case of C33U G44C C60U A69G it was at most 0.5; in that of C33U A42G C46A, 0.644.
Regarding C33G A42U C61G, the yeast fitness is at most 0.5.
In the case of C33U C46U G68C, the yeast fitness turned out to be 0.615.
As for C33U A43C G63C, the yeast fitness is at most 0.5.
On to C34A A42U G68A, for which the yeast fitness is at most 0.5.
As for C33U G39A, the figure is 0.626; as for C33U G39C, 0.622; as for C33G G38C C46A, 0.551.
On to C33U A43U C49G G50C A65C, for which the yeast fitness was at most 0.5.
On to C33G G44A U47C A57G, for which the yeast fitness is at most 0.5.
Turning to C33U A43U, the yeast fitness was determined as 0.898.
Consider C33U A43C, for which the yeast fitness is 0.656.
With C33G C49A C55G G56C, the yeast fitness is 0.561.
In the case of C33G C61A C62U it was at most 0.5.
C34A A42U C61G A65U: the yeast fitness was at most 0.5.
Turning to C34A A40C C61A, the yeast fitness was at most 0.5.
For C33U G44C C49U, the yeast fitness turned out to be 0.531.
For the variant C33U A43U C49G G50C C60G, the yeast fitness is at most 0.5.
Regarding C34A A40U, the yeast fitness amounted to 0.705.
For the variant C34A A40G, the yeast fitness was 0.609.
Take C33U C62U G63A: the yeast fitness was at most 0.5.
Take C33G A65G: the yeast fitness is 0.734.
In the case of C33G C62A G63C it was at most 0.5; in that of C34A G41A C55G, at most 0.5.
Turning to C33U C49G G52C, the yeast fitness was found to be 0.501.
Regarding C33U C34A, the yeast fitness was 0.574.
As for C33G C66U, the figure is 0.787; as for C33G C66A, at most 0.5; as for C34A A43C A65C, at most 0.5.
In the case of C33U U35A it was at most 0.5; in that of C33U U35C, 0.579; in that of C33U C34A U53G U54A, 0.588.
As to C33U C34U G38A G51A C55A A65U, the yeast fitness was determined as 0.566.
As for C34A A37C, the yeast fitness is 0.713.
As for C33G A42U A45G, the figure is at most 0.5.
Turning to C34A A36C C61U U64A, the yeast fitness was at most 0.5.
Take C33U A36C A37G U64C: the yeast fitness was at most 0.5.
For the variant C34A C55U, the yeast fitness turned out to be 0.524.
With C34A C55G, the yeast fitness stood at 0.517.
As for C33U G39A A57G C66U, the figure is 0.557; as for C33U G56A C61G C66U, at most 0.5; as for C33G G52A G56U, at most 0.5.
With C33U A65C G68C, the yeast fitness was found to be 0.504.
Take C33G U47A: the yeast fitness was found to be 0.579.
As for C33U G68C, the figure is 0.686; as for C33G C34G C46G, at most 0.5; as for C33G A45U G51C, at most 0.5.
Take C33U C34A G38C G52A: the yeast fitness was at most 0.5.
For C33U A65U C66U, the yeast fitness was at most 0.5.
As for C33U U54C G58A, the yeast fitness is 0.643.
Turning to C34A C60G G68A, the yeast fitness worked out at 0.688.
As for C33G G41C A43C, the yeast fitness was at most 0.5.
For the variant C33U C49G C60G C62G G63A, the yeast fitness is at most 0.5.
In the case of C34A C55G G58A U64C A65C it was at most 0.5.
Consider C33U G48A C60U U64G A65U A69C, for which the yeast fitness is 0.571.
Take C33G C55A G58A: the yeast fitness was 0.609.
On to C33G U53A C60U, for which the yeast fitness came to 0.637.
For the variant C34A C46U, the yeast fitness came out at 0.615.
With C34A C46G, the yeast fitness turned out to be 0.693.
Turning to C34A C46A, the yeast fitness amounted to 0.691.
C34A A45G G63C: the yeast fitness amounted to 0.676.
As for C34A A37C G67C A69G, the figure is at most 0.5.
With C33G G52A U64C C66U G67A, the yeast fitness was at most 0.5.
Turning to C34A A42U G58C C60A C62U, the yeast fitness came to 0.571.
Turning to C34A A40C A42U, the yeast fitness is at most 0.5.
Turning to C34A A43U A70U, the yeast fitness stood at 0.607.
Turning to C33G C34U A65U, the yeast fitness was 0.629.
As to C34A A70G, the yeast fitness amounted to 0.634.
For the variant C33G A57U G68A A69U, the yeast fitness was at most 0.5.
For the variant C34A A42U U54A A57U, the yeast fitness was determined as 0.511.
On to C33U G48A, for which the yeast fitness amounted to 0.678.
In the case of C33U A45U it was 0.837.
In the case of C33U A42C, the yeast fitness was found to be 0.63.
As for C33U A65U, the yeast fitness stood at 0.816.
C34A A45G A57U C66U: the yeast fitness was at most 0.5.
On to C34A A65U, for which the yeast fitness turned out to be 0.736.
As for C34A A40C U54C C66U, the yeast fitness was 0.623.
On to C33U A37C G67U A69U, for which the yeast fitness is at most 0.5.
As for C33U G44C, the yeast fitness turned out to be 0.601.
Turning to C33G G39U A69C, the yeast fitness is at most 0.5.
For C33U A36C U54C, the yeast fitness was at most 0.5.
As for C33G A42U G63A, the yeast fitness was determined as 0.516.
For the variant C33G A45G C55G G56C, the yeast fitness is at most 0.5.
As for C34A C60G A70C, the figure is at most 0.5; as for C33G G67A, 0.672; as for C33G U53A, 0.65.
Regarding C33G G48A, the yeast fitness was found to be 0.629.
As to C33U A36G G41A C61G, the yeast fitness was at most 0.5.
Turning to C34A A57U G67C, the yeast fitness stood at 0.605.
Regarding C33U G52A, the yeast fitness was 0.58.
Regarding C33G U35C U59A, the yeast fitness came out at 0.594.
With C33U A42C A70G, the yeast fitness worked out at 0.75.
For the variant C33G G44A G56A A65G, the yeast fitness turned out to be 0.554.
As to C34A A57C, the yeast fitness was at most 0.5.
As for C34A A57G, the figure is 0.715.
With C33U C55U, the yeast fitness was 0.586.
In the case of C33G A43G U59A it was at most 0.5; in that of C33U A42C G68U, 0.538.
As for C33G G41A G50A, the figure is 0.624; as for C33G A45U C46U G56C, at most 0.5; as for C33G G38C G41C A43C U47G G67C, 0.582.
On to C33U U47A, for which the yeast fitness was determined as 0.829.
On to C33U C61U C66G, for which the yeast fitness worked out at 0.543.
For C33G C62A G67C, the yeast fitness is at most 0.5.
As for C33U A43U C49A G50C C61U C66U, the figure is at most 0.5; as for C34A A43C G67A, 0.537; as for C33U G41A C49U C61G, at most 0.5.
As to C33U C61A G63C A65G, the yeast fitness came to 0.549.
Regarding C33U C55U A70U, the yeast fitness was found to be 0.627.
Take C33G A45U G56C: the yeast fitness was 0.637.
As for C33U A40G, the figure is 0.71; as for C34A A45U C46A G50A U54C C55G, at most 0.5.
Regarding C33G A57G C61G G63A A65G C66U, the yeast fitness is at most 0.5.
Take C34A A37C C49A: the yeast fitness came out at 0.522.
Consider C34A C49A U59G C66U, for which the yeast fitness was at most 0.5.
With C33G C62U, the yeast fitness came to 0.758.
For the variant C34A C46U A65C, the yeast fitness was determined as 0.569.
Regarding C33U A70U, the yeast fitness turned out to be 0.902.
As to C33U A70C, the yeast fitness was 0.832.
